Assays:
TgACTI (T. gondii actin) = TgACTI (T. gondii actin) (Toxoplasma gondii, UniProt P53476); test: Ninety-degree light scattering of TgACTI polymerization; assay type: biochemical; conditions: 5 μM TgACTI in F-buffer, compounds at 0.25, 1 or 2 μM, 9000 s
In short: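 Baculovirus-expressed N-His TgACTI was Ni-NTA purified, dialysed into G buffer (pH 8.0, 0.2 mM ATP) and spun at 100000g to remove aggregates. It was held at 5 μM in G buffer at 21 °C, with ex/em 310 nm. After a steady baseline, 10× F buffer (500 mM KCl, 20 mM MgCl2, 10 mM ATP) went in at 1/10 volume with compound or DMSO control. Scatter counted for 9000 s.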

T. gondii = test: Inhibition of T. gondii proliferation; assay type: cell-based, Toxoplasma gondii; conditions: T. gondii growth on HFF monolayers
In short: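 β-gal-expressing parasites preincubated 30 min with compound dilutions in DMEM/10% FBS/gentamicin with 0.2% DMSO, then seeded at 500/well onto confluent HFF. Compound kept continuously or washed out after 2 or 48 h. After 72 h at 37 °C, 5% CO2, cells lysed and given chlorophenol red-β-D-galactopyranoside substrate. A570 normalised to untreated. EC50 from variable-slope log(inhibitor)–response fits, three experiments (n = 4 replicates).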

human cells = conditions: read-out: EC50, growth inhibition of human cells; cited from earlier work

Sequence of TgACTI (T. gondii actin) (P53476 whole entry): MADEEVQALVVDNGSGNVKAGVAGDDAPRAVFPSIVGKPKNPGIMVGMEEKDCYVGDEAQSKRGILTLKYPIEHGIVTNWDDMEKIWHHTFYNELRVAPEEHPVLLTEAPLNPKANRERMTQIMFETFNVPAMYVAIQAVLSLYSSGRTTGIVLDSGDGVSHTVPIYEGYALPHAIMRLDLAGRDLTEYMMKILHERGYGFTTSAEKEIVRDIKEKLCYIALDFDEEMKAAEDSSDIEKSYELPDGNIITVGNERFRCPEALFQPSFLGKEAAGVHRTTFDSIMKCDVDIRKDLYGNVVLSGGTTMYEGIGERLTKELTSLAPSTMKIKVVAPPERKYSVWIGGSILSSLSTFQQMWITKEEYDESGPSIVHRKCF

| SMILES | TgACTI polymerization (light scattering) (TgACTI (T. gondii actin)) | activity against the parasite (in words) (T. gondii) | EC50 (human cells) [nM] |
| --- | --- | --- | --- |
| CO[C@@H]1C(=O)O[C@H](C)[C@H](C)/C=C(\C)C[C@H](C)C(=O)N[C@@H](C)C(=O)N(C)[C@H](Cc2c[nH]c3ccccc23)C(=O)N[C@H]1c1ccccc1 [2a, synthetic chondramide A] | promote actin polymerization | – | – |
| CO[C@@H]1C(=O)O[C@H](C)[C@H](C)/C=C(\C)C[C@H](C)C(=O)N[C@@H](C)C(=O)N(C)[C@H](Cc2c[nH]c3ccccc23)C(=O)N[C@H]1c1ccc(C(N)=O)cc1 [2k] | – | eliminated activity against the parasite | ~1400 |
| C/C1=C\[C@H](C)C[C@H](C)OC(=O)C[C@H](c2ccc(O)cc2)NC(=O)[C@@H](Cc2c(Br)[nH]c3ccccc23)N(C)C(=O)[C@H](C)NC(=O)[C@@H](C)C1 [compound 1, Jasplakinolide, reference compound] | promote actin polymerization | – | – |
| CO[C@@H]1C(=O)O[C@H](C)[C@H](C)/C=C(\C)C[C@H](C)C(=O)N[C@@H](C)C(=O)N(C)[C@H](Cc2c[nH]c3ccccc23)C(=O)N[C@H]1c1ccc(O)cc1 [compound 2, chondramide A] | promote actin polymerization | – | – |

— publication PMC3787807 (Journal of Natural Products, 2013)
